From ChEMBL document CHEMBL1131107 (J Med Chem, 1998) come the findings set out here.

Structures are written as SMILES.

For assay [1], the target named is T1, Protein farnesyltransferase (Rattus norvegicus, UniProt Q02293+Q04631). The assay can be described thus: Inhibition of Farnesyltransferase from rat brain.
In assay [2] the test system is NIH3T3. The experiment in a line: Inhibition of Ras processing in Hras-transformed NIH3T3 cells.
For assay [3], the target named is T1, Protein farnesyltransferase. The assay can be described thus: Inhibition of Farnesyltransferase in competitive manner with respect to FPP (farnesyl diphosphate) at 0.6 uM FPP and 3.6 uM Ras peptide. The class given is protein-complex assay. The method in brief: (§1)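 FTase IC50 (nM) measured at varied substrate levels to test competition: FPP 0.6 or 6.0 μM and Ras C-terminal peptide 0.36 or 3.6 μM. Competition with FPP was judged from the shift in IC50 as FPP and peptide concentrations changed.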

For assay [4] the target is unchanged. The experiment in a line: Inhibition of FTase in competitive manner with respect to FPP (farnesyl diphosphate) at 6.0 uM FPP and 0.36 uM Ras peptide. Format: protein-complex assay. The method in brief:
as §1

Assay [5] has the same target. The assay can be described thus: Inhibition of Farnesyltransferase in competitive manner with respect to FPP (farnesyl diphosphate) at 0.6 uM FPP and 0.36 uM Ras peptide. The class given is protein-complex assay. The method in brief:
as §1

In assay [6] the test system is NIH3T3. The experiment in a line: Inhibition of Ras processing in Hras-transformed NIH3T3 cells at 15 uM.
The test system of assay [7] is NIH3T3 (Mus musculus). The experiment in a line: Inhibition of Ras processing in Hras transformed NIH3T3 cells.

In assay [1], `CC(C(C/C=C/c1nc2ccccc2o1)c1ccc(Cl)cc1)N(Cc1ccc2ccccc2c1)C(=O)CC(CC(=O)O)C(=O)O` (centres undefined) yielded an IC50 of 28 nM. Still for that read-out and setting: then `CC(C(Cc1ccc(Cl)cc1)c1ccc(Cl)cc1)N(C)C(=O)CC(CC(=O)O)C(=O)O` (centres undefined), with above 10000 nM; and `CC(C(C/C=C/c1nc2ccccc2o1)c1ccc2c(c1)OCO2)N(Cc1ccc2ccccc2c1)C(=O)CC(CC(=O)O)C(=O)O` (centres undefined), with 23 nM. Regarding `C[C@@H]([C@H](C/C=C/c1nc2ccccc2o1)c1ccc2c(c1)OCO2)N(Cc1ccc2ccccc2c1)C(=O)[C@@H]1OC(C(=O)O)(C(=O)O)O[C@H]1C(=O)O`, the IC50 amounted to 1200 nM in assay [2] and 3.9 nM in assay [1]. Turning to `C[C@@H]([C@H](C/C=C/c1nc2ccccc2o1)c1ccc2c(c1)OCO2)N(Cc1ccc2ccccc2c1)C(=O)[C@@H]1OC(C(=O)O)(C(=O)O)O[C@@H]1C(=O)O`, the IC50 worked out at 4300 nM in assay [2]; 7.2 nM in assay [3]; 45 nM in assay [4]; 5.6 nM in assay [5]; 5 nM in assay [1]. As to `CC(C(C/C=C/c1ccc2ccccc2c1)c1ccc(Cl)cc1)N(Cc1ccc2ccccc2c1)C(=O)CC(CC(=O)O)C(=O)O` (centres undefined), half-maximal inhibition in assay [1] (IC50) was put at 51 nM. Regarding `C[C@H]([C@@H](C/C=C/c1nc2ccccc2o1)c1ccc2c(c1)OCO2)N(Cc1ccc2ccccc2c1)C(=O)[C@@H]1OC(C(=O)O)(C(=O)O)O[C@@H]1C(=O)O`, the IC50 in assay [2] was 8800 nM; in assay [1] it was 6 nM. The like results for `C[C@@H]([C@H](C/C=C/c1nc2ccccc2o1)c1ccc2c(c1)OCO2)N(Cc1ccc2ccccc2c1)C(=O)[C@H]1OC(C(=O)O)(C(=O)O)O[C@H]1C(=O)O` were, in that order, 10000 nM and 3.9 nM. In assay [6], `C[C@@H]([C@H](C/C=C/c1nc2ccccc2o1)c1ccc2c(c1)OCO2)N(Cc1ccc2ccccc2c1)C(=O)[C@H]1OC(C(=O)[O-])(C(=O)[O-])O[C@@H]1C(=O)[O-].[Na+].[Na+].[Na+]` returned an Inhibition of 42%. It took 7.2 nM to reach half-maximal inhibition in assay [1] (IC50). Take `CC(C(C/C=C/c1nc2ccccc2o1)c1ccc2c(c1)OCO2)N(Cc1ccc2ccccc2c1)C(=O)C1OC(C(=O)O)(C(=O)O)O[C@H]1C(=O)O` (single isomer, unassigned): the figures for the IC50 in assay [7] and in assay [1] were 17000 nM and 8 nM, respectively.
